Source: ChEMBL document CHEMBL1127413, “Cephem sulfones as inactivators of human leukocyte elastase. 5. 7 alpha-Methoxy- and 7 alpha-chloro-1,1-dioxocephem 4-ketones” (J Med Chem, 1994)

How the values were obtained:
Neutrophil elastase = molecular target: T1, Neutrophil elastase (Homo sapiens, UniProt P08246); test: Inhibition constant (steady state) against Human Leukocyte Elastase (HLE)
T1 sequence (P08246 whole entry): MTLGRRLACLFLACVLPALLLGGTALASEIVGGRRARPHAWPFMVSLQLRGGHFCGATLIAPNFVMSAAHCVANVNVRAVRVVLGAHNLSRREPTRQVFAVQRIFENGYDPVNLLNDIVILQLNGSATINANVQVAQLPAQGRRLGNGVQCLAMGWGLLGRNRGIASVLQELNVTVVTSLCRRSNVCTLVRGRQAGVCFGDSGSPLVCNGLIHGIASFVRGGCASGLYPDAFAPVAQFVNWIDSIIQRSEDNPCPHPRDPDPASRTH
Procedure, shortened: (§1)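 HLE from human sputum, active-site titrated with MeO-Suc-Ala-Ala-Pro-Val-CH2Cl; 1–3 nM active enzyme. […] Substrate and inhibitor concentrations varied to derive kon and Ki(ss).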

[1] = Chemical stability (T1/2 at pH 7.4); type: physicochemical; conditions: buffer
[2] = molecular target: T2, Neutrophil elastase (Homo sapiens) (UniProt P08246); test: Tested for the rate constant against Human Leukocyte Elastase (HLE) inactivation; procedure, shortened: as §1
T2 sequence (whole entry): T1 sequence (P08246 whole entry)

[3] = molecular target: T2, Neutrophil elastase (Homo sapiens); test: Tested for inhibition of Human Leukocyte Elastase (HLE) in living polymorphonuclear leukocytes; type: cell-based; set-up: scale not given: the % may be the effect or the level left
Procedure, shortened: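 Human PMNs from citrated venous blood, 5 × 10^6 cells/mL, exposed to inhibitor (10 μg per mL, in DMSO) for 15 min at 37 °C, then washed three times. Stimulated with cytochalasin B for 5 min, then fMLP for 15 min. Supernatant elastase assayed with N-acetyl-Ala-Ala-Pro-Ala-7-(4-methyl)coumarylamide, 6 h at 25 °C, fluorescence read; DMSO-only controls.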

Ki ss (Neutrophil elastase) | half-life [1] | k on [2] | Activity [3] | Compound
< 2 nM | 1.2 h |  |  | CO[C@H]1C(=O)N2C(C(=O)C(C)(C)C)=C(COC(=O)c3ccccc3)[C@@H](OC(=O)c3ccccc3)S(=O)(=O)C12 (some centres not stated)
130 nM | 2.3 h |  |  | CC1=C(C(=O)c2ccccc2)N2C(=O)[C@H](Cl)C2S(=O)(=O)C1 (some centres not stated)
55 nM | 1400 h |  |  | CO[C@H]1C(=O)N2C(C(=O)c3ccccc3)=C(CSc3nnnn3C)[C@@H](Sc3nnnn3C)S(=O)(=O)C12 (some centres not stated)
 | 10 h |  |  | CC(=O)CCC1=C(COC(C)=O)CS(=O)(=O)C2[C@@H](Cl)C(=O)N12 (some centres not stated)
12 nM | 27 h |  |  | CO[C@H]1C(=O)N2C(C(=O)C(C)(C)C)=C(C)[C@@H](Sc3nnc(C)s3)S(=O)(=O)C12 (some centres not stated)
12 nM | 0.9 h |  |  | COC(=O)C1=C(COC(C)=O)CS(=O)(=O)C2[C@@H](Cl)C(=O)N12 (some centres not stated)
200 nM | 18 h | 1800 M⁻¹ s⁻¹ |  | CO[C@H]1C(=O)N2C(C(=O)N3CCC[C@H]3C(=O)O)=C(COC(C)=O)CS(=O)(=O)C12 (some centres not stated)
100 nM | 5.1 h |  |  | CO[C@H]1C(=O)N2C(C(=O)OC(C)(C)C)=C(CSc3ccccn3)CS(=O)(=O)C12 (some centres not stated)
4 nM | 3.9 h |  |  | CC(=O)OCC1=C(C(=O)C(C)(C)C)N2C(=O)[C@H](Cl)C2S(=O)(=O)C1 (some centres not stated)
2700 nM | 26 h |  |  | CO[C@H]1C(=O)N2C(C(=O)c3ccccc3)=C(C)CS(=O)(=O)C12 (some centres not stated)
< 2 nM | 33 h |  |  | CO[C@H]1C(=O)N2C(C(=O)C(C)(C)C)=C(C)[C@@H](OC(=O)c3ccc4ccccc4c3)S(=O)(=O)C12 (some centres not stated)
600 nM | < 0.5 h |  |  | CO[C@H]1C(=O)N2C(C(=O)C(C)(C)C)=C(C)[C@@H](OC=O)S(=O)(=O)C12 (some centres not stated)
93 nM | 31 h |  |  | CO[C@H]1C(=O)N2C(C(=O)C(C)(C)C)=C(CSc3nnnn3C)[C@@H](Sc3nnnn3C)S(=O)(=O)C12 (some centres not stated)
8 nM | 18 h |  |  | CO[C@H]1C(=O)N2C(C(=O)C(C)(C)C)=C(C)[C@@H](Sc3nnnn3C)S(=O)(=O)C12 (some centres not stated)
20 nM | 10 h |  |  | CO[C@H]1C(=O)N2C(C(=O)C(C)(C)C)=C(C)[C@@H](S(=O)(=O)c3ccccc3)S(=O)(=O)C12 (some centres not stated)
110 nM | 17 h |  |  | CO[C@H]1C(=O)N2C(C(=O)c3ccccc3)=C(CSc3nnnn3C)CS(=O)(=O)C12 (some centres not stated)
270 nM | 4.1 h |  |  | CC1=C(C(=O)c2ccccc2)N2C(=O)[C@H](Cl)C2S(=O)(=O)[C@@H]1Sc1nnnn1C (some centres not stated)
< 2 nM | 13 h |  |  | CO[C@H]1C(=O)N2C(C(=O)C(C)(C)C)=C(C)[C@@H](OC(=O)CCC(=O)c3ccccc3)S(=O)(=O)C12 (some centres not stated)
34 nM | 24 h |  |  | CO[C@H]1C(=O)N2C(C(=O)C(C)(C)C)=C(CSc3nnnn3C)CS(=O)(=O)C12 (some centres not stated)
< 2 nM | 54 h |  |  | CO[C@H]1C(=O)N2C(C(=O)C(C)(C)C)=C(C)[C@@H](OC(=O)C(C)(C)C)S(=O)(=O)C12 (some centres not stated)
13 nM | 3.8 h |  |  | CO[C@H]1C(=O)N2C(C(=O)OC(C)(C)C)=C(CSc3nnnn3C)CS(=O)(=O)C12 (some centres not stated)
75 nM | 25 h |  |  | CO[C@H]1C(=O)N2C(C(=O)N3CCCC3)=C(CSc3nc(=O)c(=O)[nH]n3C)CS(=O)(=O)C12 (some centres not stated)

Ki ss (Neutrophil elastase) | half-life [1] | k on [2] | Activity [3] | Compound
12 nM | 28 h |  |  | CO[C@H]1C(=O)N2C(C(=O)C(C)(C)C)=C(CSc3ccccn3)CS(=O)(=O)C12 (some centres not stated)
11 nM | 14 h |  |  | CO[C@H]1C(=O)N2C(C(=O)C(C)(C)C)=C(COC(C)=O)CS(=O)(=O)C12 (some centres not stated)
27 nM | 16 h |  |  | CO[C@H]1C(=O)N2C(C(=O)C(C)(C)C)=C(CSc3nc(=O)c(=O)[nH]n3C)CS(=O)(=O)C12 (some centres not stated)
11 nM | 1.1 h |  |  | CCC(=O)C1=C(COC(C)=O)CS(=O)(=O)C2[C@@H](Cl)C(=O)N12 (some centres not stated)
6 nM | 10 h |  |  | CO[C@H]1C(=O)N2C(C(=O)C(C)(C)C)=C(COC(C)=O)[C@@H](Sc3nnnn3C)S(=O)(=O)C12 (some centres not stated)
300 nM | 3.2 h |  |  | CC1=C(C(=O)C(C)(C)C)N2C(=O)[C@H](Cl)C2S(=O)(=O)[C@@H]1Sc1nnnn1C (some centres not stated)
170 nM | 6.9 h |  |  | COCC1=C(C(=O)C(C)(C)C)N2C(=O)[C@H](Cl)C2S(=O)(=O)C1 (some centres not stated)
180 nM | 4.1 h |  |  | CO[C@H]1C(=O)N2C(C(=O)OC(C)(C)C)=C(C)[C@@H](Sc3ccccn3)S(=O)(=O)C12 (some centres not stated)
7 nM | 3 h |  |  | Cn1nnnc1SCC1=C(C(=O)C(C)(C)C)N2C(=O)[C@H](Cl)C2S(=O)(=O)C1 (some centres not stated)
26 nM | 21 h |  |  | CO[C@H]1C(=O)N2C(C(=O)C(C)(C)C)=C(C)[C@@H](Sc3nc(=O)c(=O)[nH]n3C)S(=O)(=O)C12 (some centres not stated)
 |  |  | 8% | CO[C@H]1C(=O)N2C(C(=O)SCC(NC(=O)OC(C)(C)C)C(=O)OC(c3ccccc3)c3ccccc3)=C(CSc3nnnn3C)CS(=O)(=O)[C@H]12 (some centres not stated)
1300 nM | 106 h |  |  | CO[C@H]1C(=O)N2C(C(=O)C(C)(C)C)=C(C)CS(=O)(=O)C12 (some centres not stated)
140 nM | 1.8 h |  |  | CC(=O)OCC1=C(C(=O)C(C)(C)C)N2C(=O)[C@H](Cl)C2S(=O)(=O)[C@@H]1Sc1nnnn1C (some centres not stated)
< 2 nM | 24 h |  |  | CO[C@H]1C(=O)N2C(C(=O)C(C)(C)C)=C(C)[C@@H](OC(=O)c3ccccc3)S(=O)(=O)C12 (some centres not stated)
4 nM | 6.3 h |  |  | CO[C@H]1C(=O)N2C(C(=O)C(C)(C)C)=C(C)[C@@H](OC(C)=O)S(=O)(=O)C12 (some centres not stated)
2 nM | 7.5 h |  |  | CO[C@H]1C(=O)N2C(C(=O)C(C)(C)C)=C(C)[C@@H](OC(=O)c3ccc(CSc4nc(=O)c(=O)[nH]n4C)cc3)S(=O)(=O)C12 (some centres not stated)
10 nM | 24 h |  |  | CO[C@H]1C(=O)N2C(C(=O)C(C)(C)C)=C(C)[C@@H](Sc3ccccn3)S(=O)(=O)C12 (some centres not stated)
12 nM | 1.5 h |  |  | CC(=O)OCC1=C(C(=O)c2ccccc2)N2C(=O)[C@H](Cl)C2S(=O)(=O)C1 (some centres not stated)
380 nM | 5.6 h |  |  | CC1=C(C(=O)C(C)(C)C)N2C(=O)[C@H](Cl)C2S(=O)(=O)C1 (some centres not stated)
100 nM | 0.2 h |  |  | CC(=O)OCC1=C(C(=O)Cc2ccccc2)N2C(=O)[C@H](Cl)C2S(=O)(=O)C1 (some centres not stated)
1400 nM | 200 h |  |  | CO[C@H]1C(=O)N2C(C(=O)c3ccccc3)=C(C)[C@@H](Sc3nnnn3C)S(=O)(=O)C12 (some centres not stated)
< 2 nM | 0.7 h |  |  | CO[C@H]1C(=O)N2C(C(=O)C(C)(C)C)=C(CSc3nnnn3C)[C@@H](OC(=O)c3ccccc3)S(=O)(=O)C12 (some centres not stated)
